From ChEMBL document CHEMBL2375227, “Novel small molecules as apoptosis inducers: synthesis, preliminary structure-activity relationships, and in vitro biological evaluation” (Bioorg Med Chem Lett, 2013)

Experiments:
[1] = Antiproliferative activity against human H460 cells after 48 hrs by MTT assay; type: functional, cell-based; conditions: NCI-H460, 48 h
Summary of the method: (§1)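 Cells seeded at 3 × 10^3/well and grown 24 h, then exposed to compounds for 48 h. MTT (5 mg/ml stock) added for 2 h at 37 °C, supernatant removed, formazan dissolved in DMSO 15-20 min. Absorbance read at 570 nm. IC50 per cell line, mean of three determinations.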

HeLa = assay: Antiproliferative activity against human HeLa cells after 48 hrs by MTT assay; type: functional, cell-based; summary of the method: as §1
[2] = Antiproliferative activity against human A875 cells after 48 hrs by MTT assay; type: functional, cell-based; conditions: A875, 48 h; summary of the method: as §1
HCT-116 = assay: Antiproliferative activity against human HCT116 cells after 48 hrs by MTT assay; type: functional, cell-based; conditions: HCT-116, 48 h; summary of the method: as §1
HepG2 = assay: Antiproliferative activity against human HepG2 cells after 48 hrs by MTT assay; type: functional, cell-based; conditions: HepG2, 48 h; summary of the method: as §1
BXPC-3 = assay: Antiproliferative activity against human BxPC3 cells after 48 hrs by MTT assay; type: functional, cell-based; conditions: BXPC-3, 48 h; summary of the method: as §1
SMMC-7721 = assay: Antiproliferative activity against human SMMC7721 cells after 48 hrs by MTT assay; type: functional, cell-based; conditions: SMMC-7721, 48 h; summary of the method: as §1
HT-29 = assay: Antiproliferative activity against human HT-29 cells after 48 hrs by MTT assay; type: functional, cell-based; conditions: HT-29, 48 h; summary of the method: as §1
A549 = assay: Antiproliferative activity against human A549 cells after 48 hrs by MTT assay; type: functional, cell-based; conditions: A549, 48 h; summary of the method: as §1
Bel-7402 = assay: Antiproliferative activity against human Bel7402 cells after 48 hrs by MTT assay; type: functional, cell-based; conditions: Bel-7402, 48 h; summary of the method: as §1
[3] = Cell cycle arrest in human A875 cells assessed as accumulation at G0/G1 phase at 1.5 uM after 48 hrs by propidium iodide staining-based flow cytometric analysis (reference value: 78.18%); type: functional
[4] = Induction of apoptosis in human A875 cells at 0.75 uM after 24 hrs by propidium iodide staining-based flow cytometric analysis (reference value: 1.14%); type: functional
[5] = Induction of apoptosis in human A875 cells at 1.5 uM after 24 hrs by propidium iodide staining-based flow cytometric analysis (reference value: 1.14%); type: functional
[6] = Induction of apoptosis in human A875 cells at 0.38 uM after 24 hrs by propidium iodide staining-based flow cytometric analysis (reference value: 1.14%); type: functional
[7] = Induction of apoptosis in human A875 cells at 1.5 uM after 48 hrs by propidium iodide staining-based flow cytometric analysis (reference value: 1.56%); type: functional
[8] = Cell cycle arrest in human A875 cells assessed as accumulation at G0/G1 phase at 0.75 uM after 48 hrs by propidium iodide staining-based flow cytometric analysis (reference value: 78.18%); type: functional
[9] = Cell cycle arrest in human A875 cells assessed as accumulation at G2/M phase at 1.5 uM after 48 hrs by propidium iodide staining-based flow cytometric analysis (reference value: 10.36%); type: functional
[10] = Cell cycle arrest in human A875 cells assessed as accumulation at G2/M phase at 0.38 uM after 48 hrs by propidium iodide staining-based flow cytometric analysis (reference value: 10.36%); type: functional
A875 [11] = assay: Induction of apoptosis in human A875 cells after 48 hrs by propidium iodide staining-based flow cytometric analysis; type: functional, cell-based
A875 [12] = assay: Induction of apoptosis in human A875 cells assessed as appearance of condensed nuclei after 36 hrs by Hoechst 33342 staining-based fluorescence microscopic analysis; type: functional, cell-based
Summary of the method: (§2)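 A875 cells (1 × 10^5/well) cultured 24 h, then treated for 36 h at 0.38, 0.75 or 1.5 µM. After PBS rinse and fixation in 75% ethanol, morphology checked by inverted bright-field microscope. Nuclei then stained with Hoechst 33342 (2 µg/mL in PBS) and examined by fluorescence microscopy for condensed, fragmented nuclei.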

[13] = Cell cycle arrest in human A875 cells assessed as accumulation at S phase at 0.38 uM after 48 hrs by propidium iodide staining-based flow cytometric analysis (reference value: 11.46%); type: functional
[14] = Cell cycle arrest in human A875 cells assessed as accumulation at S phase at 0.75 uM after 48 hrs by propidium iodide staining-based flow cytometric analysis (reference value: 11.46%); type: functional
[15] = Cell cycle arrest in human A875 cells assessed as accumulation at G2/M phase at 0.75 uM after 48 hrs by propidium iodide staining-based flow cytometric analysis (reference value: 10.36%); type: functional
[16] = Cell cycle arrest in human A875 cells assessed as accumulation at G0/G1 phase at 0.38 uM after 48 hrs by propidium iodide staining-based flow cytometric analysis (reference value: 78.18%); type: functional
A875 [17] = assay: Induction of apoptosis in human A875 cells assessed as cell shrinkage and rounding up after 36 hrs by Hoechst 33342 staining-based fluorescence microscopic analysis; type: functional; summary of the method: as §2
[18] = Induction of apoptosis in human A875 cells at 0.75 uM after 48 hrs by propidium iodide staining-based flow cytometric analysis (reference value: 1.56%); type: functional
[19] = Induction of apoptosis in human A875 cells at 0.38 uM after 48 hrs by propidium iodide staining-based flow cytometric analysis (reference value: 1.56%); type: functional
[20] = Cell cycle arrest in human A875 cells assessed as accumulation at S phase at 1.5 uM after 48 hrs by propidium iodide staining-based flow cytometric analysis (reference value: 11.46%); type: functional

C=CC(=O)Nc1ccc(SCC(=O)Nc2cc(Cl)ccn2)cc1
IC50 [1]: 19.7 µM
IC50 (HeLa): 25.2 µM
IC50 [2]: 14.7 µM

O=C(CSc1ccc(NC(=O)CCCl)cc1)NCc1ccc(Cl)cc1
IC50 [1]: 60.8 µM
IC50 (HeLa): > 80 µM
IC50 [2]: 31.4 µM

COc1ccccc1C(=O)Nc1nnc(SCC(=O)Nc2ccc(Br)cn2)s1
IC50 [1]: > 80 µM
IC50 (HeLa): > 80 µM
IC50 [2]: > 80 µM

O=C(CCl)Nc1ccc(SCC(=O)Nc2ccccn2)cc1
IC50 [1]: 11.9 µM
IC50 (HeLa): 7.8 µM
IC50 [2]: 17.2 µM

O=C(CCl)Nc1ccc(SCC(=O)Nc2ccc(Br)cn2)cc1
IC50 (HCT-116): 1.2 µM
IC50 [1]: 0.53 µM
IC50 (HepG2): 5.8 µM
IC50 (BXPC-3): 0.28 µM
IC50 (SMMC-7721): 0.43 µM
IC50 (HeLa): 2.1 µM
IC50 (HT-29): 13.7 µM
IC50 [2]: 0.29 µM
IC50 (A549): 6.2 µM
IC50 (Bel-7402): 0.67 µM

Cc1ccc(NC(=O)CSc2nnc(NC(=O)CCl)s2)nc1
IC50 [1]: 15.4 µM
IC50 (HeLa): 10.9 µM
IC50 [2]: 18.3 µM

C=CC(=O)Nc1ccc(SCC(=O)NCc2cccc(Cl)c2)cc1
IC50 [1]: 74.5 µM
IC50 (HeLa): > 80 µM
IC50 [2]: 21.1 µM

O=C(CCl)Nc1ccc(SCC(=O)Nc2ccc(Cl)cn2)cc1
IC50 (HCT-116): 0.61 µM
IC50 [1]: 0.42 µM
IC50 (HepG2): 3.6 µM
Activity [3]: 30.5%
Activity [4]: 25.45%
Activity [5]: 42.88%
Activity [6]: 3.67%
Activity [7]: 61.59%
Activity [8]: 48.9%
IC50 (BXPC-3): 0.19 µM
Activity [9]: 29.9%
IC50 (SMMC-7721): 0.35 µM
Activity [10]: 10.8%
Activity (A875 [11]): Dose-dependent effect
Activity (A875 [12]): Dose-dependent effect
Activity [13]: 29.1%
Activity [14]: 31.2%
IC50 (HeLa): 2.5 µM
IC50 (HT-29): 8.7 µM
Activity [15]: 21.8%
Activity [16]: 60%
Activity (A875 [17]): Dose-dependent effect
IC50 [2]: 0.098 µM
Activity [18]: 41.59%
Activity [19]: 11.17%
IC50 (A549): 0.59 µM
Activity [20]: 39.6%
IC50 (Bel-7402): 0.45 µM

CC(C)(C)C(=O)Nc1ccc(SCC(=O)Nc2ccc(Cl)cn2)cc1
IC50 [1]: 67.2 µM
IC50 (HeLa): > 80 µM
IC50 [2]: > 80 µM

O=C(CCl)Nc1ccc(SCC(=O)Nc2cc(Cl)ccn2)cc1
IC50 [1]: 5.6 µM
IC50 (HeLa): 2.8 µM
IC50 [2]: 0.85 µM

O=C(CSc1nnc(NC(=O)c2c(Cl)cccc2Cl)s1)Nc1ccc(Br)cn1
IC50 [1]: 16.8 µM
IC50 (HeLa): 25.8 µM
IC50 [2]: 18.6 µM

O=C(CSc1nnc(NC(=O)CCl)s1)Nc1ccc(Br)cn1
IC50 [1]: 7.5 µM
IC50 (HeLa): 3.4 µM
IC50 [2]: 13.9 µM

O=C(CSc1nnc(NC(=O)CCCl)s1)Nc1ccc(Br)cn1
IC50 [1]: 0.56 µM
IC50 (HeLa): 5.3 µM
IC50 [2]: 0.43 µM

O=C(CSc1ccc(NC(=O)CCl)cc1)NCc1ccc(Cl)cc1
IC50 [1]: 23.1 µM
IC50 (HeLa): > 80 µM
IC50 [2]: 8.9 µM

COc1ccccc1C(=O)Nc1nnc(SCC(=O)Nc2ccc(C)cn2)s1
IC50 [1]: > 80 µM
IC50 (HeLa): > 80 µM
IC50 [2]: > 80 µM

C=CC(=O)Nc1ccc(SCC(=O)Nc2ccccn2)cc1
IC50 [1]: 76.8 µM
IC50 (HeLa): > 80 µM
IC50 [2]: 23.4 µM

CC(C)(C)C(=O)Nc1ccc(SCC(=O)Nc2cc(Cl)ccn2)cc1
IC50 [1]: 35.3 µM
IC50 (HeLa): > 80 µM
IC50 [2]: > 80 µM

O=C(CSc1nnc(NC(=O)CCCCl)s1)Nc1ccc(Cl)cn1
IC50 [1]: 55.2 µM
IC50 (HeLa): > 80 µM
IC50 [2]: > 80 µM

Cc1ccnc(Cl)c1NC(=O)CSc1nnc(NC(=O)CCl)s1
IC50 [1]: 59.6 µM
IC50 (HeLa): 70.5 µM
IC50 [2]: 34.7 µM

O=C(CCCCl)Nc1ccc(SCC(=O)Nc2ccc(Cl)cn2)cc1
IC50 [1]: > 80 µM
IC50 (HeLa): > 80 µM
IC50 [2]: > 80 µM

O=C(CSc1nnc(NC(=O)C(Cl)Cl)s1)Nc1ccc(Br)cn1
IC50 [1]: 5.3 µM
IC50 (HeLa): 15.2 µM
IC50 [2]: 6.5 µM

O=C(CSc1ccc(NC(=O)CCl)cc1)NCc1cccc(Cl)c1
IC50 [1]: 33.4 µM
IC50 (HeLa): > 80 µM
IC50 [2]: 7.8 µM

O=C(CCCl)Nc1ccc(SCC(=O)Nc2cc(Cl)ccn2)cc1
IC50 [1]: 10.9 µM
IC50 (HeLa): 21.7 µM
IC50 [2]: 12.3 µM

O=C(CCCl)Nc1ccc(SCC(=O)Nc2ccc(Br)cn2)cc1
IC50 [1]: 1.6 µM
IC50 (HeLa): 15.6 µM
IC50 [2]: 24.3 µM

O=C(CSc1nnc(NC(=O)CCl)s1)Nc1ccc(Cl)cn1
IC50 [1]: 5.7 µM
IC50 (HeLa): 3.6 µM
IC50 [2]: 8.6 µM

O=C(CSc1ccc(NC(=O)C(Cl)Cl)cc1)Nc1ccc(Br)cn1
IC50 [1]: 47.8 µM
IC50 (HeLa): > 80 µM
IC50 [2]: 56.8 µM

O=C(CCCl)Nc1ccc(SCC(=O)Nc2ccccn2)cc1
IC50 [1]: 65.4 µM
IC50 (HeLa): 70.4 µM
IC50 [2]: 29.5 µM

COc1ccccc1C(=O)Nc1nnc(SCC(=O)Nc2ccc(Cl)cn2)s1
IC50 [1]: > 80 µM
IC50 (HeLa): > 80 µM
IC50 [2]: > 80 µM

O=C(CSc1ccc(NC(=O)C(Cl)(Cl)Cl)cc1)Nc1ccc(Cl)cn1
IC50 [1]: > 80 µM
IC50 (HeLa): > 80 µM
IC50 [2]: > 80 µM

COc1ccccc1C(=O)Nc1nnc(SCC(=O)Nc2c(C)ccnc2Cl)s1
IC50 [1]: > 80 µM
IC50 (HeLa): > 80 µM
IC50 [2]: > 80 µM
